Laboratory results: publication PMC5096746 (Drug Design, Development and Therapy, 2016)
Marks after values point to notes of the source that are not given here.

What was measured:
[1] = test system: TNFα; experiment: In vitro TNFα assay; assay type: cell-based; conditions: Mus musculus, RAW264.7, read-out: TNFα inhibition
Procedure, shortened: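 Macrophages grown in RPMI 1640 with 10% FBS, penicillin and streptomycin. Cells preincubated with cytochalasin D (2.5 μM/10^6 cells) for 30 min, then seeded at 2×10^6 cells/mL. LPS added with test compound or celecoxib at 20 μM for 24 h. Supernatant TNFα measured by sandwich ELISA (TMB substrate, 30 min dark, H2SO4 stop, A450) against kit standard.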

[2] = test system: NO (nitrite) in RAW264.7 mouse macrophages; experiment: Nitric oxide; assay type: cell-based; conditions: 20 µM compound, LPS-stimulated, LPS alone 20.46±1.03
[3] = test system: carrageenan-induced rat-paw edema; experiment: Carrageenan-induced rat-paw edema, in vivo anti-inflammatory activity; set-up: species or system Wistar rats; conditions: oral, dose equimolar to ibuprofen 20 mg/kg; for Anti-inflammatory activity (% inhibition ± SEM) 3 hours: 3 hours post-carrageenan; for Anti-inflammatory activity (% inhibition ± SEM) 4 hours: 4 hours post-carrageenan
[4] = test system: gastric mucosa; experiment: Acute ulcerogenic activity; assay type: in vivo; conditions: rats
Procedure, shortened: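 Rats; controls received 0.5% carboxymethyl cellulose. After dosing, rats were fed a normal diet for 17 h and then killed. Stomachs opened along the greater curvature and mucosa examined under microscopy. Scoring: 0.5 redness, 1 spot ulcer, 1.5 haemorrhagic streaks, 2 ulcers >3 but <5, 3 ulcers >5. Severity index = treated-group mean score minus control mean.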

| Structure (SMILES) | inhibition at 20 µM [1] [%] | NO (nitrite/mg, mmol/mg) 20 µM [2] [mmol/mg] | NO (nitrite/mg, mmol/mg) 20 µM ([2]; listed as celecoxib) [mmol/mg] | Anti-inflammatory activity (% inhibition ± SEM) 3 hours [3] | Anti-inflammatory activity (% inhibition ± SEM) 4 hours [3] | Gastric ulceration / mucosal damage (histopathology, in words) ([4]; 60 mg/kg) | Ulcerogenic activity (severity index ± SEM) ([4]; 60 mg/kg oral, killed after 17 hours, mean score minus control score) |
| --- | --- | --- | --- | --- | --- | --- | --- |
| Cc1ccc(-c2cc(C(F)(F)F)nn2-c2ccc(S(N)(=O)=O)cc2)cc1 [Celecoxib, celecoxib] | 72 | 7.53 ± 0.23 | 7.53 |  |  |  |  |
| c1ccc(COc2ccc(-c3nn(-c4ccccc4)cc3CNc3ccccc3)cc2)cc1 [Compound 5a, N-((3-(4-(Benzyloxy)phenyl)-1-phenyl-1H-pyrazol-4-yl)methyl)aniline] |  |  |  | 50.77±4.28 ^c % | 47.91±4.39 ^c % |  |  |
| CC(C)Cc1ccc(C(C)C(=O)O)cc1 (stereo not drawn) [Ibuprofen, ibuprofen] |  |  |  | 81.32±0.59 ^a % | 79.23±0.4 ^a % | mucosal cell damage | 1.16±0.4 |
